# PHOSPHO1 inh: inhibitors of human PHOSPHO1 phosphatase. AID 1565. inhibition, % at 13.3 µM. recombinant PHOSPHO1, absorbance phosphatase assay. 290,000 compounds, 1.1% hits; in the data active = inhibition above about 60%
# Target sequence (Q8TCT1 whole entry, looked up): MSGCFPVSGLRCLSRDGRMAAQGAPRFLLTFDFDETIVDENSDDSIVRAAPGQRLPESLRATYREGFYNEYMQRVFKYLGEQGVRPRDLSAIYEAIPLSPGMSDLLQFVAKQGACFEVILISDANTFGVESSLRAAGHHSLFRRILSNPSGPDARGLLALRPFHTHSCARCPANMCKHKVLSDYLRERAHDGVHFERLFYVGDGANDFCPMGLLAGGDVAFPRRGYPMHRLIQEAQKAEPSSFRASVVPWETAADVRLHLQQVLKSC
# NS3 helicase inh: inhibitors of Hepatitis C virus NS3 helicase. NS3 helicase DNA unwinding, Cy5 molecular beacon fluorescence. inhibition, % at 10.9 µM. 290,000 compounds, 0.56% hits. AID 1800;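 active = inhibition above the mean of all tested compounds plus 3 SD, set per campaign, cut at about 35% in these data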;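 also: 0% = DMSO wells and 100% = thioflavine S control wells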
#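 Material: hepatitis C virus NS3 helicase domain fragment enzyme; measured by: Cy5 fluorescence, 0 and 60 min reads; control set: DMSO and thioflavine S; incubation: 60 min unwinding reaction at 25 °C after ATP addition; read-out basis: % inhibition from 60/0 min fluorescence ratio, DMSO 0%, thioflavine S 100%; repeats: singlicate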
# IMP-1 inh: inhibitors of Pseudomonas aeruginosa IMP-1 metallo-beta-lactamase; purified IMP-1, nitrocefin hydrolysis, epi-absorbance fluorescence; inhibition, % at 5.6 µM; 290,000 compounds, 0.45% hits;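 active = inhibition above the mean plus 3 SD of all compounds in the same screening run, cut at about 4.5% in these data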;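 also: 0% = IMP-1 with DMSO and 100% = DMSO wells lacking enzyme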
#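 System – purified recombinant IMP-1 beta-lactamase · Input – IMP-1 dispensed at 0.2 nM · Timing – 15 min preincubation plus 25 min reaction at 25 °C · Signal – Epi-absorbance fluorescence, 480 nm excitation, 530 nm emission · Measure – percent IMP-1 inhibition derived from blank-referenced optical density · Controls – Enzyme-plus-DMSO low control, enzyme-free DMSO high control · Replication – singlicate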
# UBC9 SUMO inh: inhibitors of human SUMOylation (UBC9); P63279; HTRF SUMOylation assay, SAE1/SAE2 + UBC9, in vitro; inhibition, % at 35 µM; 290,000 compounds, 0.36% hits; AID 2006; in the data active = inhibition above about 50%, passing the limit was not always enough
# Target sequence (P63279 whole entry, looked up): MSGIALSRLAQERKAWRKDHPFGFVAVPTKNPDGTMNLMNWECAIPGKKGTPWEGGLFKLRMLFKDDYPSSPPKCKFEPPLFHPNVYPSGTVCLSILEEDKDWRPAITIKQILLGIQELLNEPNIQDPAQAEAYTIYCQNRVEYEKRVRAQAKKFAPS
# VIM-2 inh: blocks Pseudomonas aeruginosa VIM-2 metallo-beta-lactamase; purified VIM-2, nitrocefin hydrolysis, epi-absorbance fluorescence; inhibition, % at 5.6 µM; 290,000 compounds, 0.89% hits; AID 1527;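 active = inhibition above the mean of all tested compounds plus 3 SD, cutoff set per screening run, cut at about 7.5% in these data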;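 also: red hydrolysis product quenches plate fluorescence so inhibitors raise well fluorescence; 0% = enzyme with DMSO and 100% = DMSO without enzyme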
# HCV core dimer: HCV core protein dimerization inhibition. TR-FRET GST/Flag-core106 dimerization, 1536-well. AID 1899. 300,000 compounds, 0.33% hits. inhibition, % at 5 µM;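 active = inhibition above the mean of all tested compounds plus 3 SD, set per screening campaign, cut at about 45% in these data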
#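 System: GST-tagged and Flag-tagged HCV core protein residues 1-106 / Input: core106 proteins, GST 13.5 nM and Flag 17 nM / Buffer or medium: KF-containing HEPES buffer, pH 7.45, DTT, CHAPS, BSA / Probe or stimulus: Eu-anti-GST and XL665-anti-Flag labelled anti-tag antibodies / Schedule: 4 h, 22.5 °C incubation / Technique: TR-FRET 671 and 617 nm emission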
# An asterisk follows results filed as active; . = no result given. A selection: hits, their analogues and other compounds. The true share with any hit is near 3.1%.
SMILES,PHOSPHO1 inh,NS3 helicase inh,IMP-1 inh,UBC9 SUMO inh,VIM-2 inh,HCV core dimer
CCn1c2ccc(F)cc2c2nnc(SCCN3CCCCC3)nc21,31.6,7.7,-3.1,19.3,10.4*,.
Cc1c(CC(=O)O)c(=O)oc2c(C)c3occ(-c4ccc(Br)cc4)c3cc12,0.0,30.7,-1.6,9.5,8.9*,15.6
CCOc1ccccc1NC(=O)C1=C(C)NC(=O)NC1c1cccc(OC)c1OC (stereo unspecified),62.0*,-2.4,-2.2,20.0,-0.9,5.4
O=C(NC(=S)NCCC1=CCCCC1)c1ccccc1Br,28.1,9.7,-2.4,-6.4,24.7*,18.1
Cc1ccc(O)c(N=Cc2cc(Cc3ccccc3)cc([N+](=O)[O-])c2O)c1,48.4,4.9,11.4*,30.9,-2.1,.
Cc1ccc(-c2c(C#N)c(N)nc3c2CCCC3)o1,-7.9,-1.9,-5.0,14.7,7.7,4.4
CN(CCOc1ccccc1)C(=O)c1cc([N+](=O)[O-])cc([N+](=O)[O-])c1,-23.9,-4.7,-2.3,-3.2,-0.6,-1.2
CCCn1c2ccc(F)cc2c2nnc(SCCN3CCCCC3)nc21,-10.9,10.2,-1.3,9.0,5.2,0.7
COc1ccc(S(=O)(=O)N2CCOCC2)cc1NC(=O)CSc1n[nH]c(C(C)C)n1,62.9*,-2.6,-2.1,7.5,-2.6,5.1
NS(=O)(=O)c1ccc(NC(=O)c2ccc(CNS(=O)(=O)c3cc(C(F)(F)F)ccc3Cl)cc2)cc1,41.2,-10.6,-1.1,20.6,-0.3,0.2
C=CCn1c(=O)/c(=C2/SC(C)=C(C)N2CC)s/c1=C1/C(=O)N(CC)C(=S)N1c1ccccc1,100.3*,10.4,-0.2,-12.5,0.3,-3.3
S=c1[nH]nc(-c2cc(-c3ccco3)[nH]n2)n1-c1ccccc1Cl,86.2*,29.3,0.8,69.0,2.0,2.3
CCC(Oc1ccccc1C)C(=O)N1CCCN(C)CC1 (stereo unspecified),.,-1.0,-0.9,10.9,-0.5,-1.5
COc1ccc(S(=O)(=O)N2CCOCC2)cc1NC(=O)c1cccc(-n2cccc2)c1,.,.,.,.,.,64.6*
COc1ccc(/C=N/N2CCOCC2)cc1Cn1cc([N+](=O)[O-])cn1,28.3,-9.7,-2.1,25.9,-1.7,2.1
CCCCN=C1NN=C(c2ccc3c(c2)OCCO3)CS1,19.1,-18.5,-2.3,15.1,-1.8,3.7
CC(Nc1ccc(Cl)cc1)C(=O)NN (stereo unspecified),19.5,-8.6,-3.3,23.0,-2.2,-3.1
CC(=O)c1sc(NCc2ccccc2)nc1C,22.5,18.1,27.6*,6.0,0.0,-56.2
CC(C)CCC(=O)N1CCOC1=O,-13.0,1.9,1.0,2.8,1.2,-4.9
O=C1OC(c2ccccc2)=N/C1=C\C=C\c1ccco1,-3.1,20.9,-3.3,15.1,1.2,1.2
Cc1ccc(NC(=O)C2=C(C(=O)O)CCCC2)cc1Br,34.0,-8.6,12.6*,6.3,3.0,-3.8
CCCCn1c(-c2csc3ccccc23)n[nH]c1=S,95.0*,-4.1,-6.0,14.8,-3.7,2.6
C(=N\Nc1nc(-c2ccccc2)cs1)/c1cccs1,32.6,17.8,-1.9,-12.4,-2.5,13.7
Cc1nc(S/C(=C/c2ccc(-c3cccc(Cl)c3)o2)C(=O)O)n[nH]1,-144.9,4.7,-1.7,-4.0,-3.9,1.6
Cc1[nH]n(-c2ccccc2)c(=O)c1C=NCCc1ccccc1,43.9,-2.5,-4.5,13.3,-2.5,-6.3
SMILES,PHOSPHO1 inh,NS3 helicase inh,IMP-1 inh,UBC9 SUMO inh,VIM-2 inh,HCV core dimer
COc1ccc(C2C3=C(CCCC3=O)Nc3c(-c4ccccc4)c(C)nn32)cc1 (stereo unspecified),10.5,-5.9,-1.2,51.1*,-2.9,-0.4
COc1ccc(NC(=O)Cn2nnc(C(=O)Nc3ccc(F)c(Cl)c3)c2N)cc1,47.7,9.1,8.1*,24.8,1.1,1.7
c1cc(N2CCCC2)ccc1C(c1nnnn1C1CCCCC1)N1CCOCC1 (stereo unspecified),92.2*,2.4,-3.2,9.0,-3.7,17.2
Cc1ccc(C(=O)N/C(=C/c2ccccc2)C(=O)NCC2CCCO2)cc1 (stereo unspecified),-18.8,-7.0,-1.5,12.4,-2.1,-3.1
O=C(NNC(=O)C1CC(c2cccnc2)=NO1)Nc1ccccc1F (stereo unspecified),64.7*,14.6,-3.0,2.9,-4.4,-3.4
CNC(=O)c1ccsc1NC(=O)CS(=O)(=O)c1ccc(Cl)cc1,64.0*,9.8,-2.8,.,-4.4,-5.5
